# Assay results from ChEMBL document CHEMBL1765023, “Acetyl analogs of combretastatin A-4: synthesis and biological studies” (Bioorg Med Chem, 2011).
# Columns and labels:
# U-251 = assay: Growth inhibition of human U251 cells after 48 hrs by sulforhodamine B assay; format: functional; conditions: U-251, 48 h
# Outline: (§1)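 Tested in the NCI 60 human cancer cell line panel. Cells were exposed continuously for 48 h and proliferation was read by sulforhodamine B staining. GI50 (concentration for 50% growth inhibition), TGI (total growth inhibition) and LC50 were taken from dose–response curves.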
# Mus musculus [1] = assay: Toxicity in DBA2 mouse assessed as change in color, weight and size in spleen at 75 mg/kg, ip QD administered on alternate days for 17 days measured on day 23 relative to control; format: organism-based; parameters: dose 75 mg/kg, route intraperitoneal; conditions: in vivo, 408 h
# Outline: (§2)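 Healthy female DBA2 mice, 5–7 weeks old, five per group, received 75 mg/kg ip on days 1, 5, 9, 13 and 17. Vehicle was PET (PEG400/ethanol/Tween 80, 6:3:1), 5% glucose and DMSO, with final ethanol 15% and DMSO 10%. Controls received 100 µL vehicle. Body weight was measured every other day. At sacrifice on day 23, blood counts (hematocrit, WBC, granulocytes, platelets) and liver, kidney and spleen appearance and weight were assessed.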
# NCI-H522 = assay: Growth inhibition of human NCI-H522 cells after 48 hrs by sulforhodamine B assay; format: functional; conditions: NCI-H522, 48 h
# Outline: (§3)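 NCI 60 human cancer cell line screen run at the National Cancer Institute. Cells had 48 h continuous exposure, and proliferation was read by sulforhodamine B staining. GI50 (50% growth inhibition) was taken from dose–response curves.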
# A549 = assay: Growth inhibition of human A549 cells after 48 hrs by sulforhodamine B assay; format: functional; conditions: A549, 48 h; outline: as §3
# OVCAR-4 = assay: Growth inhibition of human OVCAR4 cells after 48 hrs by sulforhodamine B assay; format: functional; conditions: OVCAR-4, 48 h; outline: as §3
# NCI-H23 = assay: Growth inhibition of human NCI-H23 cells after 48 hrs by sulforhodamine B assay; format: functional; conditions: NCI-H23, 48 h; outline: as §3
# ACHN = assay: Growth inhibition of human ACHN cells after 48 hrs by sulforhodamine B assay; format: functional; outline: as §3
# Mus musculus [2] = assay: Toxicity in DBA2 mouse assessed as change in platelet count at 75 mg/kg, ip QD administered on alternate days for 17 days measured on day 23 relative to control; format: organism-based; parameters: dose 75 mg/kg, route intraperitoneal; conditions: in vivo, 408 h; outline: as §2
# PC-3 = assay: Growth inhibition of human PC3 cells after 48 hrs by sulforhodamine B assay; format: functional; conditions: PC-3, 48 h; outline: as §3
# Mus musculus [3] = assay: Toxicity in DBA2 mouse assessed as change in color, weight and size in kidney at 75 mg/kg, ip QD administered on alternate days for 17 days measured on day 23 relative to control; format: organism-based; parameters: dose 75 mg/kg, route intraperitoneal; conditions: in vivo, 408 h; outline: as §2
# 786-0 = assay: Growth inhibition of human 786-0 cells after 48 hrs by sulforhodamine B assay; format: functional; conditions: 786-0, 48 h; outline: as §3
# MDA-MB-231 = assay: Growth inhibition of human MDA-MB-231 cells after 48 hrs by sulforhodamine B assay; format: functional; conditions: MDA-MB-231, 48 h; outline: as §3
# NCI-H460 = assay: Growth inhibition of human NCI-H460 cells after 48 hrs by sulforhodamine B assay; format: functional; conditions: NCI-H460, 48 h; outline: as §3
# OVCAR-3 = assay: Growth inhibition of human OVCAR3 cells after 48 hrs by sulforhodamine B assay; format: functional; conditions: OVCAR-3, 48 h; outline: as §3
# Mus musculus [4] = assay: Toxicity in DBA2 mouse assessed as change in granulocyte count at 75 mg/kg, ip QD administered on alternate days for 17 days measured on day 23 relative to control; format: organism-based; parameters: dose 75 mg/kg, route intraperitoneal; conditions: in vivo, 408 h; outline: as §2
# NCI-H322M = assay: Growth inhibition of human NCI-H322M cells after 48 hrs by sulforhodamine B assay; format: functional; outline: as §3
# SF-268 = assay: Growth inhibition of human SF268 cells after 48 hrs by sulforhodamine B assay; format: functional; conditions: SF-268, 48 h; outline: as §3
# Mus musculus [5] = assay: Toxicity in DBA2 mouse assessed as change in hematocrit at 75 mg/kg, ip QD administered on alternate days for 17 days measured on day 23 relative to control; format: organism-based; parameters: dose 75 mg/kg, route intraperitoneal; conditions: in vivo, 408 h; outline: as §2
# L1210 = assay: Antitumor activity against mouse L1210 cells xenografted in DBA2 mouse assessed as reduction in tumor volume at 50 mg/kg, ip QD administered on alternate days for 17 days measured on day 23; format: functional; conditions: route intraperitoneal
# Outline: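 Female DBA2 mice, 5–7 weeks old, four per group. L1210 cells, passaged through a mouse, were washed three times in PBS and resuspended at 4.0 × 10^6 cells/mL. 100 µL (200,000 cells) was given sc to the flank on day 0. Vehicle-only controls. Tumor length and width were measured by caliper, and volume was compared on day 23.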
# MOLT-4 = assay: Growth inhibition of human MOLT4 cells after 48 hrs by sulforhodamine B assay; format: functional; conditions: MOLT-4, 48 h; outline: as §3
# TK-10 = assay: Growth inhibition of human TK10 cells after 48 hrs by sulforhodamine B assay; format: functional; conditions: TK-10, 48 h; outline: as §1
# UO-31 = assay: Growth inhibition of human UO31 cells after 48 hrs by sulforhodamine B assay; format: functional; conditions: UO-31, 48 h; outline: as §1
# SK-MEL-5 = assay: Growth inhibition of human SK-MEL-5 cells after 48 hrs by sulforhodamine B assay; format: functional; conditions: SK-MEL-5, 48 h; outline: as §3
# [6] = Induction of microtubule depolymerization in […] cells for 18 hrs by indirect immunofluorescence microscopic analysis; format: cell-based
# Outline: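 Uses A-10 cells, a non-transformed line that arrests in interphase under microtubule-targeting agents. Cells were treated for 18 h and interphase microtubules were visualized by indirect immunofluorescence microscopy, with vehicle-treated controls. Depolymerization was screened at concentrations below 30 µM. For EC50, a range of concentrations was tested, and EC50 is the concentration causing 50% loss of cellular microtubules by microscopy.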
# SF-539 = assay: Growth inhibition of human SF539 cells after 48 hrs by sulforhodamine B assay; format: functional; conditions: SF-539, 48 h; outline: as §3
# Malme-3M = assay: Growth inhibition of human MALME-3M cells after 48 hrs by sulforhodamine B assay; format: functional; conditions: read-out: pTGI; outline: as §3
# HCT-15 = assay: Growth inhibition of human HCT15 cells after 48 hrs by sulforhodamine B assay; format: functional; conditions: HCT-15, 48 h; outline: as §3
# IGROV-1 = assay: Growth inhibition of human IGROV1 cells after 48 hrs by sulforhodamine B assay; format: functional; conditions: IGROV-1, 48 h; outline: as §3
# T47D = assay: Growth inhibition of human T47D cells after 48 hrs by sulforhodamine B assay; format: functional; outline: as §1
# SW-620 = assay: Growth inhibition of human SW620 cells after 48 hrs by sulforhodamine B assay; format: functional; conditions: SW-620, 48 h; outline: as §1
structure (smiles),measurement,setting,value
COc1ccc(/C=C(/C(C)=O)c2cc(OC)c(OC)c(OC)c2)cc1O,GI50,U-251,324 nM
same,TGI,U-251; read-out: pTGI,> 100000 nM
same,Activity,Mus musculus [1],Non-toxic
same,GI50,NCI-H522,135 nM
same,TGI,NCI-H522; read-out: pTGI (converted),537 nM
same,GI50,A549,468 nM
same,TGI,A549; read-out: pTGI,> 100000 nM
same,GI50,OVCAR-4,933 nM
same,TGI,OVCAR-4; read-out: pTGI,> 100000 nM
same,GI50,NCI-H23,355 nM
same,TGI,NCI-H23; read-out: pTGI,> 100000 nM
same,GI50,ACHN,1230 nM
same,TGI,ACHN; read-out: pTGI,> 100000 nM
same,Activity,Mus musculus [2],Non-toxic
same,GI50,PC-3,191 nM
same,TGI,PC-3; read-out: pTGI,> 100000 nM
same,Activity,Mus musculus [3],Non-toxic
same,GI50,786-0,562 nM
same,TGI,786-0; read-out: pTGI (converted),44700 nM
same,GI50,MDA-MB-231,575 nM
same,TGI,MDA-MB-231; read-out: pTGI,> 100000 nM
same,GI50,NCI-H460,263 nM
same,TGI,NCI-H460; read-out: pTGI (converted),1320 nM
same,GI50,OVCAR-3,95.5 nM
same,TGI,OVCAR-3; read-out: pTGI (converted),355 nM
same,Activity,Mus musculus [4],Non-toxic
same,GI50,NCI-H322M,513 nM
same,TGI,NCI-H322M; read-out: pTGI,> 100000 nM
same,GI50,SF-268,363 nM
same,TGI,SF-268; read-out: pTGI (converted),16600 nM
same,Activity,Mus musculus [5],Non-toxic
same,inhibition in vivo at 50 mg/kg,L1210,35%
same,GI50,MOLT-4,316 nM
same,TGI,MOLT-4; read-out: pTGI,> 100000 nM
same,GI50,TK-10,18200 nM
same,TGI,TK-10; read-out: pTGI,> 100000 nM
same,GI50,UO-31,575 nM
same,TGI,UO-31; read-out: pTGI,> 100000 nM
same,GI50,SK-MEL-5,132 nM
same,TGI,SK-MEL-5; read-out: pTGI (converted),3090 nM
same,EC50,[6],1800 nM
same,GI50,SF-539,302 nM
same,TGI,SF-539; read-out: pTGI,> 100000 nM
same,TGI,Malme-3M,> 100000 nM
same,GI50,HCT-15,398 nM
same,TGI,HCT-15; read-out: pTGI,> 100000 nM
same,GI50,IGROV-1,316 nM
same,TGI,IGROV-1; read-out: pTGI,> 100000 nM
same,GI50,T47D,100000 nM
same,TGI,T47D; read-out: pTGI,> 100000 nM
same,GI50,SW-620,91.2 nM
same,TGI,SW-620; read-out: pTGI (converted),53700 nM
